Published values from different studies.
Lines come from different studies, so protocols differ.
Target: Mitogen-activated protein kinase kinase kinase 9 (MAP3K9, Homo sapiens, UniProt P80192)

CO[C@@H](C)c1c(Nc2ccc([C@@H](N(C)C(=O)C3CCS(=O)(=O)CC3)C(F)(F)F)cc2)cnc2cc(Cl)nn12
remaining binding (cell-free assay, competition with immobilised ligand; 1 µM): 81%

C[C@@H]1CN(c2ccc3ncc(-c4ccc5[nH]nc(C6CC6)c5c4)n3n2)C[C@H](C)O1
remaining binding (binding, competition with immobilised ligand; 50 nM): 96%

C[C@@H](c1cccc(C#N)c1)n1cc(Cl)cc(C(N)=O)c1=N
remaining binding (cell-free assay, competition with immobilised ligand; 1 µM): 100%

O=C(Nc1c[nH]nc1C(=O)NC1CCNCC1)c1cc(F)cc(F)c1
remaining binding (binding, competition with immobilised ligand; 1 µM): 100%

CN(C)c1ncnc(-c2ccc3nc(Nc4cc(CN5CCN(C(=O)CC(F)(F)F)CC5)ccn4)[nH]c3c2)c1Cl
remaining binding (cell-free assay, competition with immobilised ligand; 1 µM): 90%

CN(C)c1nccc(-c2cnn3ncccc23)n1
remaining binding (binding; 1 µM): 100%

C[C@@]1(Cc2ccc(C#N)cc2)C(=O)N(c2cc(Cl)cc(Cl)c2)c2ncc(C(=O)NC3(c4nc(C5CCC5)no4)CC3)n21
remaining binding (cell-free assay, competition with immobilised ligand; 1 µM): 100%

CN(c1nccc(-c2cnn3ncccc23)n1)C1CC1
remaining binding (binding; 1 µM): 85%

C[C@@H](c1ccc(-n2cnc3c(N)ncnc32)cc1)N1CCc2nn(C)c(Cc3ccccc3)c2C1=O
remaining binding (binding, competition with immobilised ligand; 0.1 µM): 95%

COc1cnc(Nc2cccc(S(N)(=O)=O)c2)nc1N1CCN(c2ccccc2)CC1
remaining binding (binding, competition with immobilised ligand; 1 µM): 73%

C[C@@H]1CCN(c2nccc(-c3cnn4ncccc34)n2)C1
remaining binding (binding; 1 µM): 100%

CC(=O)C1=C(C)N(c2cccc(C(F)(F)F)c2)C(=O)N[C@@H]1c1ccc(C#N)nc1
remaining binding (cell-free assay, competition with immobilised ligand; 1 µM): 94%

c1cncc(-c2cccc(Nc3nccc(NC4CCCCC4)n3)c2)c1
remaining binding (binding, competition with immobilised ligand; 10 µM): 19%

O=C(c1ccc(Nc2ncc(Cl)c(-c3ccc(Cl)s3)n2)cc1)N1CCC(N2CCCC2)CC1
remaining binding (binding, competition with immobilised ligand; 1 µM): 8.9%

CN(CCCC(F)(F)F)c1nccc(-c2cnn3ncccc23)n1
remaining binding (binding; 1 µM): 88%

O=C(NCCCN1CCOCC1)c1ccc(Nc2ncc(Cl)c(-c3ccc(Cl)s3)n2)cc1
remaining binding (binding, competition with immobilised ligand; 1 µM): 11%

COc1ccnn2ncc(-c3ccnc(N(C)C)n3)c12
remaining binding (binding; 1 µM): 91%

O=C(c1ccc(Nc2ncc(Cl)c(-c3cc4ccccc4s3)n2)cc1)N1CCC(N2CCCC2)CC1
remaining binding (binding, competition with immobilised ligand; 1 µM): 4.3%

Cc1cnn2ncc(-c3ccnc(N(C)C)n3)c2c1
remaining binding (binding; 1 µM): 100%

COc1cc(-c2cn(C3CCc4c(F)cccc4N(CC(F)(F)F)C3=O)nn2)ccc1-n1cnc(C)c1 (stereo not shown)
remaining binding (cell-free assay, competition with immobilised ligand; 1 µM): 100%

CN(C)c1ncc(F)c(-c2cnn3ncccc23)n1
remaining binding (binding; 1 µM): 100%

Cc1cc(C)c(-n2ccn3nc(-c4cccnc4)cc23)cc1NC(=O)c1cc(C#N)cc(S(F)(F)(F)(F)F)c1
remaining binding (cell-free assay, competition with immobilised ligand; 0.1 µM): 79.5%

C=CC(=O)N1CCC(C(=O)NCC(=O)N2CCN(c3nc(-c4cnc(N)nc4C(F)F)nc(N4CCOCC4)n3)CC2)CC1
remaining binding (binding, competition with immobilised ligand; 1 µM): 96%

O=C(NS(=O)(=O)c1ccc(NCC2CCOCC2)c([N+](=O)[O-])c1)c1ccc(N2CCN(Cc3ccc(C(F)(F)F)cc3-c3ccc(Cl)cc3)CC2)cc1Oc1cnc2[nH]ccc2c1
remaining binding (cell-free assay, competition with immobilised ligand; 1 µM): 100%

N#Cc1ccccc1CSc1nnc2c(n1)[nH]c1ccccc12
remaining binding (binding, competition with immobilised ligand; 10 µM): 98%
